Data on 1 compound can be found in ChEMBL document CHEMBL1145462, “In vivo pharmacodynamic activity of the glycopeptide dalbavancin” (Antimicrob Agents Chemother, 2007).

In brackets after ≈: the same amount, converted by molar mass.

Type in all cases: functional
The subject of experiment [1] is Staphylococcus aureus. Kind of experiment: Antibacterial activity against Staphylococcus aureus ATCC 25923 by microdilution method. A digest of the protocol:
(§1)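 MIC and MBC were determined by CLSI broth microdilution, in duplicate on at least two occasions. Staphylococci were grown in Mueller-Hinton broth and agar; pneumococci were plated on sheep blood agar.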
(Broth dilution looks for growth in wells or tubes with falling amounts of substance.)

The test system of experiment [2] is Staphylococcus aureus. Put plainly: Antibacterial activity against Staphylococcus aureus 33591 by microdilution method. A digest of the protocol: (§2)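 MICs in duplicate on at least two occasions by standard CLSI broth microdilution; S. aureus grown and quantified in Mueller-Hinton broth/agar.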
For experiment [3], the system named is Staphylococcus aureus. Put plainly: Antibacterial activity against Staphylococcus aureus 31005 by microdilution method. In outline:
as §1

The test system of experiment [4] is Staphylococcus aureus. Kind of experiment: Antibacterial activity against Staphylococcus aureus Smith by microdilution method. A digest of the protocol:
as §2

Experiment [5] relates to Staphylococcus aureus. Kind of experiment: Antibacterial activity against Staphylococcus aureus 307109 by microdilution method. In outline:
as §1

One may read the MIC as the lowest concentration found to suppress growth. Higher therefore signals weaker potency.

For `COc1cccc(OC)c1C(=O)N[C@@H]1C(=O)N2[C@@H]1SC(C)(C)[C@@H]2C(=O)O` [METHICILLIN], the MIC was 0.12 µg/mL (≈ 0.315 µM) against Staphylococcus aureus [1]; > 8 µg/mL against Staphylococcus aureus [2]; 0.12 µg/mL (≈ 0.315 µM) in the experiment with Staphylococcus aureus [3]; 0.12 µg/mL (≈ 0.315 µM) in the experiment on Staphylococcus aureus [4]; > 8 µg/mL in the experiment with Staphylococcus aureus [5].
